Results on 18 compounds are retold here after ChEMBL document CHEMBL5154934, “Structure-Guided Design of Potent Spirocyclic Inhibitors of Severe Acute Respiratory Syndrome Coronavirus-2 3C-like Protease” (J Med Chem, 2022).

Structures are written as SMILES. Activity calls are given as the source filed them. No cut-off for these calls is given here.

Biological target in the first series: not listed separately
The experiment in a line: Inhibition of MERS-CoV 3C-like protease incubated for 30 mins by FRET enzyme assay. Details: species or system Middle East respiratory syndrome-related coronavirus.
Details: not given
A word on the IC50: it is the concentration that gives 50% inhibition. In turn, `CC(C)C[C@H](NC(=O)OCC1CN(C(=O)Cc2ccccc2)C1)C(=O)N[C@H](C=O)C[C@H]1CCNC1=O` had an IC50 of 280 nM.
Same read-out and setting: under `CC(C)C[C@H](NC(=O)OC1CN(C(=O)OC(C)(C)C)C1)C(=O)N[C@H](C=O)C[C@H]1CCNC1=O` stands 1650 nM.
Still for that read-out and setting: then `CC(C)C[C@H](NC(=O)OC1CC2(CCN(C(=O)C(C)C)CC2)C1)C(=O)N[C@H](C=O)C[C@H]1CCNC1=O`, with 650 nM.
Consider `CC(C)C[C@H](NC(=O)OC1CC2(C1)CN(C(=O)C(C)C)C2)C(=O)N[C@H](C=O)C[C@H]1CCNC1=O`, for which the IC50 amounted to 350 nM.
The same measure, in the same setting: under `CC(C)C[C@H](NC(=O)OC1CC2(CCN(C(=O)Cc3ccccc3)CC2)C1)C(=O)N[C@H](C=O)C[C@H]1CCNC1=O` stands 700 nM; under `CC(C)C[C@H](NC(=O)OC1(C)CN(C(=O)OC(C)(C)C)C1)C(=O)N[C@H](C=O)C[C@H]1CCNC1=O`, 3450 nM; under `CC(C)C[C@H](NC(=O)OCC1CN(C(=O)OC(C)(C)C)C1)C(=O)N[C@H](C=O)C[C@H]1CCNC1=O`, 490 nM.
On to `CC(C)C[C@H](NC(=O)OC1CC2(C1)CN(C(=O)OC(C)(C)C)C2)C(=O)N[C@H](C=O)C[C@H]1CCNC1=O`, for which the IC50 was determined as 1500 nM.
Same read-out and setting: under `CC(C)C[C@H](NC(=O)OC1CC2(CCN(C(=O)OC(C)(C)C)CC2)C1)C(=O)N[C@H](C=O)C[C@H]1CCNC1=O` stands 1200 nM.
Same read-out and setting: under `CC(C)C[C@H](NC(=O)OC1CC2(CCN(C(=O)OC(C)(C)C)C2)C1)C(=O)N[C@H](C=O)C[C@H]1CCNC1=O` (stereo partly drawn) stands 700 nM; under `[2H]C([2H])(OC(=O)N[C@@H](CC(C)C)C(=O)N[C@H](C=O)C[C@H]1CCNC1=O)C1CN(C(=O)OC(C)(C)C)C1`, 350 nM.
In turn, `CC(C)C[C@H](NC(=O)OC1CC2(C1)CN(C(=O)Cc1ccccc1)C2)C(=O)N[C@H](C=O)C[C@H]1CCNC1=O` had a half-maximal inhibitory concentration (IC50) of 210 nM.
The same measure, in the same setting: under `CC(C)C[C@H](NC(=O)OCC1CN(C(=O)C2CC3CCC2C3)C1)C(=O)N[C@H](C=O)C[C@H]1CCNC1=O` (stereo partly drawn) stands 190 nM.
On the same count and under the same terms, under `CC(C)C[C@H](NC(=O)OC1CCC2(C1)CN(C(=O)OC(C)(C)C)C2)C(=O)N[C@H](C=O)C[C@H]1CCNC1=O` (stereo partly drawn) stands 1010 nM; under `CC(C)C[C@H](NC(=O)OCC1CN(S(C)(=O)=O)C1)C(=O)N[C@H](C=O)C[C@H]1CCNC1=O`, 1400 nM; under `CC(C)C[C@H](NC(=O)OC1CC2(CCN(S(C)(=O)=O)CC2)C1)C(=O)N[C@H](C=O)C[C@H]1CCNC1=O`, 370 nM.
The same measure, in the same setting: then `CC(C)C[C@H](NC(=O)OC1CC2(CCN(C#N)CC2)C1)C(=O)N[C@H](C=O)C[C@H]1CCNC1=O`, with 560 nM; and `CC(C)C[C@H](NC(=O)OC1CC2(C1)CN(S(C)(=O)=O)C2)C(=O)N[C@H](C=O)C[C@H]1CCNC1=O`, with 220 nM.

System in another series: not listed separately
Put plainly: Safety index, ratio of CC50 for cytotoxicity against Vero E6 cells to EC50 for antiviral activity against SARS-CoV-2 Wuhan-Hu-1. The settings on record: monkey, read-out: Ratio CC50/EC50. The series is classed as toxicity, cell-based, Vero C1008.
Regarding `CC(C)C[C@H](NC(=O)OC1CC2(CCN(C(=O)OC(C)(C)C)CC2)C1)C(=O)N[C@H](C=O)C[C@H]1CCNC1=O`, the selectivity ratio stood at 1250.

System in a further series: not listed separately
Put plainly: Cytotoxicity against african green monkey Vero E6 cells. The settings on record: chlorocebus sabaeus. The series is classed as toxicity, cell-based, Vero C1008.
For orientation: CC50 means the concentration that lowers cell viability or growth by half. In turn, `CC(C)C[C@H](NC(=O)OCC1CN(C(=O)Cc2ccccc2)C1)C(=O)N[C@H](C=O)C[C@H]1CCNC1=O` gave a CC50 above 100000 nM.
Same read-out and setting: then `CC(C)C[C@H](NC(=O)OC1CN(C(=O)OC(C)(C)C)C1)C(=O)N[C@H](C=O)C[C@H]1CCNC1=O`, with above 100000 nM; and `CC(C)C[C@H](NC(=O)OC1CC2(CCN(C(=O)C(C)C)CC2)C1)C(=O)N[C@H](C=O)C[C@H]1CCNC1=O`, with above 100000 nM.
On the same count and under the same terms, under `CC(C)C[C@H](NC(=O)OC1CC2(C1)CN(C(=O)C(C)C)C2)C(=O)N[C@H](C=O)C[C@H]1CCNC1=O` stands above 100000 nM.
Same read-out and setting: under `CC(C)C[C@H](NC(=O)OC1CC2(CCN(C(=O)Cc3ccccc3)CC2)C1)C(=O)N[C@H](C=O)C[C@H]1CCNC1=O` stands above 100000 nM; under `CC(C)C[C@H](NC(=O)OC1(C)CN(C(=O)OC(C)(C)C)C1)C(=O)N[C@H](C=O)C[C@H]1CCNC1=O`, above 100000 nM; under `CC(C)C[C@H](NC(=O)OCC1CN(C(=O)OC(C)(C)C)C1)C(=O)N[C@H](C=O)C[C@H]1CCNC1=O`, above 100000 nM.
`CC(C)C[C@H](NC(=O)OC1CC2(C1)CN(C(=O)OC(C)(C)C)C2)C(=O)N[C@H](C=O)C[C@H]1CCNC1=O`: the half-maximal cytotoxic concentration (CC50) was above 100000 nM.
The same measure, in the same setting: under `CC(C)C[C@H](NC(=O)OC1CC2(CCN(C(=O)OC(C)(C)C)CC2)C1)C(=O)N[C@H](C=O)C[C@H]1CCNC1=O` stands above 100000 nM.
On the same count and under the same terms, then `CC(C)C[C@H](NC(=O)OC1CC2(CCN(C(=O)OC(C)(C)C)C2)C1)C(=O)N[C@H](C=O)C[C@H]1CCNC1=O` (stereo partly drawn), with above 100000 nM.
The same measure, in the same setting: then `[2H]C([2H])(OC(=O)N[C@@H](CC(C)C)C(=O)N[C@H](C=O)C[C@H]1CCNC1=O)C1CN(C(=O)OC(C)(C)C)C1`, with above 100000 nM; and `CC(C)C[C@H](NC(=O)OC1CC2(C1)CN(C(=O)Cc1ccccc1)C2)C(=O)N[C@H](C=O)C[C@H]1CCNC1=O`, with above 100000 nM.
For the compound `CC(C)C[C@H](NC(=O)OCC1CN(C(=O)C2CC3CCC2C3)C1)C(=O)N[C@H](C=O)C[C@H]1CCNC1=O` (stereo partly drawn), the CC50 was above 100000 nM.
Turning to `CC(C)C[C@H](NC(=O)OC1CCC2(C1)CN(C(=O)OC(C)(C)C)C2)C(=O)N[C@H](C=O)C[C@H]1CCNC1=O` (stereo partly drawn), the half-maximal cytotoxic concentration (CC50) was above 100000 nM.
Still for that read-out and setting: under `CC(C)C[C@H](NC(=O)OCC1CN(S(C)(=O)=O)C1)C(=O)N[C@H](C=O)C[C@H]1CCNC1=O` stands above 100000 nM.
Same read-out and setting: then `CC(C)C[C@H](NC(=O)OC1CC2(CCN(S(C)(=O)=O)CC2)C1)C(=O)N[C@H](C=O)C[C@H]1CCNC1=O`, with above 100000 nM.
Still for that read-out and setting: then `CC(C)C[C@H](NC(=O)OC1CC2(CCN(C#N)CC2)C1)C(=O)N[C@H](C=O)C[C@H]1CCNC1=O`, with above 100000 nM.
`CC(C)C[C@H](NC(=O)OC1CC2(C1)CN(S(C)(=O)=O)C2)C(=O)N[C@H](C=O)C[C@H]1CCNC1=O` gave a CC50 above 100000 nM.

In the next series the test system is SARS-CoV-2. The experiment in a line: Antiviral activity against N-terminal His6-tagged SARS-CoV-2 3C-like protease […] HEK293T cells measured after 24 hrs by cell based replicon assay. The series is classed as functional, organism-based. Conditions: Severe acute respiratory syndrome coronavirus 2. (In general: In antiviral work, replicon cells carry a viral genome segment that copies itself.)
With `CC(C)C[C@H](NC(=O)OCC1CN(C(=O)OC(C)(C)C)C1)C(=O)N[C@H](C=O)C[C@H]1CCNC1=O`, the result was Active.
On the same count and under the same terms, then `CC(C)C[C@H](NC(=O)OC1CC2(CCN(C(=O)OC(C)(C)C)CC2)C1)C(=O)N[C@H](C=O)C[C@H]1CCNC1=O`, with “Active”.

A further series deals with Replicase polyprotein 1ab (Severe acute respiratory syndrome coronavirus 2, UniProt P0DTD1). Put plainly: Inhibition of N-terminal His6-tagged SARS-CoV2 Wuhan-Hu-1 3C-like protease […] expressed in Escherichia coli BL21 (DE3) cells using FAM-SAVLQ/SG-QXL520 as substrate by FRET enzyme assay.
Details: not given
Summed up:
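Enzyme was full-length codon-optimized N-terminal His6 protease from pET-28a. It was preincubated with serial inhibitor dilutions, or DMSO, for 1 h at 37°C in 20 mM HEPES pH 8 with 200 mM NaCl, 0.4 mM EDTA, 60% glycerol and 6 mM DTT. FAM-SAVLQ/SG-QXL520 was then added and fluorescence (ex 480/em 520 nm) read after 1 h. Readings were background-subtracted. IC50 came from a variable-slope fit, mean ± SD of ≥3 replicates.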
As for `CC(C)C[C@H](NC(=O)OCC1CN(C(=O)Cc2ccccc2)C1)C(=O)N[C@H](C=O)C[C@H]1CCNC1=O`, the midpoint of inhibition, the IC50, lay at 830 nM.
For the compound `CC(C)C[C@H](NC(=O)OC1CN(C(=O)OC(C)(C)C)C1)C(=O)N[C@H](C=O)C[C@H]1CCNC1=O`, the IC50 amounted to 2500 nM.
The same measure, in the same setting: then `CC(C)C[C@H](NC(=O)OC1CC2(CCN(C(=O)C(C)C)CC2)C1)C(=O)N[C@H](C=O)C[C@H]1CCNC1=O`, with 380 nM.
On the same count and under the same terms, then `CC(C)C[C@H](NC(=O)OC1CC2(C1)CN(C(=O)C(C)C)C2)C(=O)N[C@H](C=O)C[C@H]1CCNC1=O`, with 1150 nM; and `CC(C)C[C@H](NC(=O)OC1CC2(CCN(C(=O)Cc3ccccc3)CC2)C1)C(=O)N[C@H](C=O)C[C@H]1CCNC1=O`, with 350 nM; and `CC(C)C[C@H](NC(=O)OC1(C)CN(C(=O)OC(C)(C)C)C1)C(=O)N[C@H](C=O)C[C@H]1CCNC1=O`, with 3650 nM.
The same measure, in the same setting: then `CC(C)C[C@H](NC(=O)OCC1CN(C(=O)OC(C)(C)C)C1)C(=O)N[C@H](C=O)C[C@H]1CCNC1=O`, with 410 nM.
`CC(C)C[C@H](NC(=O)OC1CC2(C1)CN(C(=O)OC(C)(C)C)C2)C(=O)N[C@H](C=O)C[C@H]1CCNC1=O` showed an IC50 of 3300 nM.
The same measure, in the same setting: under `CC(C)C[C@H](NC(=O)OC1CC2(CCN(C(=O)OC(C)(C)C)CC2)C1)C(=O)N[C@H](C=O)C[C@H]1CCNC1=O` stands 360 nM.
On the same count and under the same terms, under `[2H]C([2H])(OC(=O)N[C@@H](CC(C)C)C(=O)N[C@H](C=O)C[C@H]1CCNC1=O)C1CN(C(=O)OC(C)(C)C)C1` stands 330 nM; under `CC(C)C[C@H](NC(=O)OC1CC2(C1)CN(C(=O)Cc1ccccc1)C2)C(=O)N[C@H](C=O)C[C@H]1CCNC1=O`, 260 nM; under `CC(C)C[C@H](NC(=O)OCC1CN(C(=O)C2CC3CCC2C3)C1)C(=O)N[C@H](C=O)C[C@H]1CCNC1=O` (stereo partly drawn), 520 nM.
Still for that read-out and setting: under `CC(C)C[C@H](NC(=O)OC1CCC2(C1)CN(C(=O)OC(C)(C)C)C2)C(=O)N[C@H](C=O)C[C@H]1CCNC1=O` (stereo partly drawn) stands 1250 nM; under `CC(C)C[C@H](NC(=O)OCC1CN(S(C)(=O)=O)C1)C(=O)N[C@H](C=O)C[C@H]1CCNC1=O`, 4950 nM.
Regarding `CC(C)C[C@H](NC(=O)OC1CC2(CCN(S(C)(=O)=O)CC2)C1)C(=O)N[C@H](C=O)C[C@H]1CCNC1=O`, half-maximal inhibition (IC50) was put at 240 nM.
On the same count and under the same terms, then `CC(C)C[C@H](NC(=O)OC1CC2(CCN(C#N)CC2)C1)C(=O)N[C@H](C=O)C[C@H]1CCNC1=O`, with 320 nM; and `CC(C)C[C@H](NC(=O)OC1CC2(C1)CN(S(C)(=O)=O)C2)C(=O)N[C@H](C=O)C[C@H]1CCNC1=O`, with 680 nM.

The next series concerns SARS-CoV-2. Put plainly: Antiviral activity against SARS-CoV-2 3C-like measured after 24 hrs. Format: functional, organism-based. Conditions: Severe acute respiratory syndrome coronavirus 2, 24 h.
What is called EC50 is the concentration that produces a half-maximal response. `CC(C)C[C@H](NC(=O)OCC1CN(C(=O)OC(C)(C)C)C1)C(=O)N[C@H](C=O)C[C@H]1CCNC1=O` yielded an EC50 of 380 nM.
In turn, `CC(C)C[C@H](NC(=O)OC1CC2(CCN(C(=O)OC(C)(C)C)CC2)C1)C(=O)N[C@H](C=O)C[C@H]1CCNC1=O` had an EC50 of 90 nM.
